Measured values taken from ChEMBL document CHEMBL1152449, “6-methyl-2,4-disubstituted pyridazin-3(2H)-ones: a novel class of small-molecule agonists for formyl peptide receptors” (J Med Chem, 2009).

Tests used:
fMet-Leu-Phe receptor [1] = molecular target: T1, fMet-Leu-Phe receptor (Homo sapiens, UniProt P21462); test: Agonist activity at FPR1 in human neutrophiles assessed as induction of intracellular calcium flux by FLIPR3 calcium assay; format: functional, cell-based
T1 sequence (P21462 whole entry): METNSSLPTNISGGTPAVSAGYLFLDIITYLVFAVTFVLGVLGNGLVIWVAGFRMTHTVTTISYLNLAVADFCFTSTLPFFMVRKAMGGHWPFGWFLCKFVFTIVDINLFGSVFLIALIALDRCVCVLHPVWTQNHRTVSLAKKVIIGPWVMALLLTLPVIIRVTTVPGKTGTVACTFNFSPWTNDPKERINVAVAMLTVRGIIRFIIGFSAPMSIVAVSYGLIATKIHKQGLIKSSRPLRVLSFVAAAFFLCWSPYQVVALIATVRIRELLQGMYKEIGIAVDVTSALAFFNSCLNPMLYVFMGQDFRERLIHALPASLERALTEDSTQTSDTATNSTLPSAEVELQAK

[2] = molecular target: T2, N-formyl peptide receptor 3 (Homo sapiens, UniProt P25089); test: Agonist activity at FPRL2 expressed in human HL60 cells assessed as induction of intracellular calcium flux by FLIPR3 calcium assay; format: functional, cell-based; conditions: hl-60
T2 sequence (P25089 whole entry): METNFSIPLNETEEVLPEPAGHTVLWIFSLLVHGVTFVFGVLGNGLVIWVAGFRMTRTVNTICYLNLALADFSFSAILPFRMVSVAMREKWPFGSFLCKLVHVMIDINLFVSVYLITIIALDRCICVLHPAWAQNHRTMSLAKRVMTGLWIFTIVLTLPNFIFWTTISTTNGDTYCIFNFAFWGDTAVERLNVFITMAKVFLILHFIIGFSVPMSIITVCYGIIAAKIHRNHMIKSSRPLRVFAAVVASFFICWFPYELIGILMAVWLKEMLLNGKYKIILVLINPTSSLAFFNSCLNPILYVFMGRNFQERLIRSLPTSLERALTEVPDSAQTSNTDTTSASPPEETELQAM
How it was run: (§1)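 HL-60 cells stably transfected with the receptor, grown in RPMI with 10% heat-inactivated FCS, 10 mM HEPES, antibiotics and G418 (1 mg/mL). They were then washed, resuspended in HBSS+ (2 × 10^5 cells/well) and read on a FlexStation II.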

[3] = molecular target: T3, N-formyl peptide receptor 2 (Homo sapiens, UniProt P25090); test: Agonist activity at FPRL1 expressed in human HL60 cells assessed as induction of intracellular calcium flux by FLIPR3 calcium assay; format: functional, cell-based; conditions: hl-60; how it was run: as §1
T3 sequence (P25090 whole entry): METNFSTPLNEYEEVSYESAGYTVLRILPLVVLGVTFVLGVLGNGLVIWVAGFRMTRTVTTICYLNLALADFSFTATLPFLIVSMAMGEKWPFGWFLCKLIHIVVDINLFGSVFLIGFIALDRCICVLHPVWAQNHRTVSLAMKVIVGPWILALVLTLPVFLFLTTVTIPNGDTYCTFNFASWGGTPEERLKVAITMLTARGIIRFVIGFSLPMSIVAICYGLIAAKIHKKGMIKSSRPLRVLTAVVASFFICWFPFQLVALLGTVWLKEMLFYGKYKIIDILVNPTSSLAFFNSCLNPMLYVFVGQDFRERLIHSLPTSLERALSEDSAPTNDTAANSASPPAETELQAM

fMet-Leu-Phe receptor [4] = molecular target: T1, fMet-Leu-Phe receptor; test: Agonist activity at FPR1 expressed in human HL60 cells assessed as induction of intracellular calcium flux by FLIPR3 calcium assay; format: functional, cell-based, HL-60; how it was run: as §1
[5] = molecular target: T4, fMet-Leu-Phe receptor (Homo sapiens) (UniProt P21462); test: Agonist activity at FPR1 expressed in human HL60 cells assessed as induction of intracellular calcium flux by FLIPR3 calcium assay relative to N-formyl-methionyl-leucyl-phenylalanine; format: functional, cell-based; conditions: HL-60
T4 sequence (whole entry): T1 sequence (P21462 whole entry)

Row | Compound | EC50 (fMet-Leu-Phe receptor [1]) | EC50 [2] | EC50 [3] | EC50 (fMet-Leu-Phe receptor [4]; read-out: EC50) | Activity [5] | EC50 (fMet-Leu-Phe receptor [4]; hl-60)
1 | COc1cccc(Cc2cc(C)nn(CC(=O)Nc3ccc4c(c3)OCO4)c2=O)c1 | 3600 nM | Not Active | Not Active | 2300 nM | 50% | –
2 | COc1cccc(Cc2cc(C)nn(CC(=O)c3ccc(Br)cc3)c2=O)c1 | – | Not Active | Not Active | – | – | Not Active
